Laboratory results from ChEMBL document CHEMBL2424538, “Synthesis, resolution, and biological evaluation of atropisomeric (aR)- and (aS)-16-methyllamellarins N: unique effects of the axial chirality on the selectivity of protein kinases inhibition” (J Med Chem, 2013).
The source made the active and inactive calls. No cut-off for these calls is given here.

Legend:
Bos taurus = organism: Bos taurus; assay: Inhibition of calf thymus DNA topoisomerase 1-mediated relaxation of supercoiled pBR322 plasmid DNA at 50 uM 30 mins by ethidium bromide staining
[1] = molecular target: Glycogen synthase kinase-3 (Sus scrofa, UniProt B2LUN4+I6LNT8); assay: Inhibition of porcine brain GSK-3alpha/beta using GS-1 peptide and [gamma-33P]ATP as substrate after 30 mins
Summary of the method: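 GSK-3α/β purified on immobilized axin, diluted 1/100 in 1 mg/mL BSA with 10 mM DTT. Substrate GS-1 phosphopeptide (5 μL of 4 μM), buffer A pH 7.5, 15 μM [γ-33P]ATP, 30 min at 30 °C. Radioactivity on P81 paper counted; blank subtracted; results as % of activity without inhibitor.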

[2] = molecular target: Dual specificity tyrosine-phosphorylation-regulated kinase 1A (Homo sapiens, UniProt Q13627); assay: Inhibition of human recombinant DYRK1A expressed in Escherichia coli using [gamma-33P]ATP after 30 mins
Summary of the method: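 Enzyme (DYRK1A GST fusion purified on glutathione-agarose) assayed like CDK1/cyclin B: buffer C, 1 mg/mL histone H1, 15 μM [γ-33P]ATP, 30 min at 30 °C, P81 filter capture, scintillation counting, % of activity without inhibitor.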

[3] = Cytotoxicity against human SH-SY5Y cells after 72 hrs by MTS assay; format: functional, cell-based
Summary of the method: (§1)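 Neuroblastoma cells grown in DMEM with 2 mM L-glutamine, antibiotics and 10% FCS; viability read by MTS reduction. Triplicate assays, values within 10%. IC50 estimated graphically from dose−response curves of at least six inhibitor concentrations.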

[4] = Inhibition of porcine brain CK1delta/epsilon using CKS peptide and [gamma-33P]ATP as substrate after 30 mins; design: species or system Sus scrofa
Summary of the method: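 CK1δ/ε affinity-purified on immobilized axin fragment. Reaction captured on P81 phosphocellulose, washed in 1% phosphoric acid, scintillation counted; blanks subtracted; activity as % of no-inhibitor control, DMSO controls.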

IMR-32 = assay: Cytotoxicity against human IMR32 cells after 72 hrs by MTS assay; format: functional, cell-based; conditions: IMR-32, 72 h; summary of the method: as §1
HeLa = assay: Cytotoxicity against human HeLa cells after 72 hrs by colony formation assay; format: functional, cell-based
Summary of the method: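 HeLa cells, 100−150 per well, cultured 72 h at 37 °C under 5% CO2 with varying compound concentrations in MEM with 10% fetal calf serum plus penicillin/streptomycin. Colonies (clusters of ≥40 cells) counted after methylene blue staining. Duplicates, at least four concentrations; IC50 by least-squares fit to logarithm-probit analysis.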

[5] = Inhibition of M-phase starfish oocytes CDK1/cyclin B using [gamma-33P]ATP after 30 mins; design: species or system Marthasterias glacialis; conditions: oocyte
Summary of the method: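 CDK1/cyclin B extracted from oocytes in homogenization buffer, affinity-purified on p9CKShs1-Sepharose and eluted with free p9CKShs1. Activity measured in buffer C with 1 mg/mL histone H1 and 15 μM [γ-33P]ATP, 30 min at 30 °C. Read-out: 33P captured on P81 phosphocellulose by scintillation counting; blank subtracted; activity as % of uninhibited control; DMSO controls.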

Row | SMILES | inhibition (Bos taurus) | IC50 [1] [nM] | IC50 [2] [nM] | IC50 [3] [nM] | IC50 [4] [nM] | IC50 (IMR-32) [nM] | IC50 (HeLa) [nM] | IC50 [5] [nM]
1 | COc1cc(-c2c3c4cc(OC)c(O)cc4oc(=O)c3n3ccc4cc(O)c(OC)cc4c23)ccc1O | Active |  |  |  |  |  |  | 
2 | COc1ccc(-c2c3c4cc(OC)c(O)cc4oc(=O)c3n3ccc4cc(O)c(OC)cc4c23)cc1O | Active | 5 | 35 | 40 | > 10000 | 19 | 32 | 70
3 | CC[C@@]1(O)C(=O)OCc2c1cc1n(c2=O)Cc2cc3ccccc3nc2-1 | Active |  |  |  |  |  |  | 
